Source: PubChem BioAssay
RBBP9 inhibitor: human RBBP9 inhibitors, primary screen, biochemical, fluorescence polarization, FP-Rh probe, HTS; Serine hydrolase RBBP9 (Homo sapiens), O75884; recombinant RBBP9; inhibition, % at 7.94 µM; hit rate 0.2% among 220,000; AID 1515, 2009;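 active = inhibition above the campaign mean of all tested compounds plus 3 SD, cut at about 14% in these data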
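Material: RBBP9 protein. Amount: RBBP9 at 2.5 µM in dispensed solution, before mixing. Schedule: 30 min then 45 min, 25 °C. Medium: Tris buffer pH 8.0, NaCl, Pluronic. Measured by: fluorescence polarization. Measure: percent inhibition from mP, scaled between DMSO and no-protein wells. Replication: one well per compound.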
Hsp70 act: Hsp70 transcriptional activators, primary screen, cell-based, HeLa, Hsp70 promoter luciferase, luminescence, 10 µM; hit rate 0.04% among 200,000; activation, % at 10 µM; HeLa Hsp70 promoter luciferase reporter; scaled: vehicle 0, proteasome-inhibitor control 100%;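 active = activation above the mean across all tested compounds plus 3 SD, cutoff set per campaign, cut at about 5.5% in these data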
MDM2 E3 inh: MDM2-luciferase reporter signal enhancers, primary screen, MDM2 E3 ligase inhibitor project, cell-based, luminescence, 1536-well | E3 ubiquitin-protein ligase Mdm2 (Homo sapiens), Q00987 | cell-based MDM2 ubiquitination luciferase reporter, 2 h; 0 = plate control, 100 = twice control, blank-subtracted | signal enhancement, % at 5 µM | hit rate 0.11% among 210,000 | AID 1230, 2008;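 active = signal enhancement of 30% or more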;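 note: luminescence tracks abundance of the self-degrading MDM2-luciferase fusion protein; higher signal means inhibition of MDM2 E3 ligase activity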
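Assay system: mammalian cells stably expressing self-ubiquitinating, self-degrading MDM2 E3–luciferase fusion. Quantity: 2000 cells in each well. Medium: DMEM culture medium. Compound dosing: single-point 5 µM. Timing: cell settling 4 h, compound treatment 2 h, both 37 °C. Technique: luciferase luminescence. Read-out basis: percent signal gain over controls, blank-subtracted. Benchmarks: plate controls and plate blanks.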
Insulin prom inh: inhibitors of insulin promoter-driven GFP, primary screen, imaging, TRM-6 cells, eGFP reporter, cell count. reporter expression induced with tamoxifen. inhibition, % at 2 µM. hit rate 0.9% among 130,000;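 active = inhibition above the mean plus 3 SD, with well images judged a real hit on visual review, cut at about 60% in these data, passing the limit was not always enough; inconclusive = inhibition over the cutoff but images rejected on review; inactive = inhibition not above the cutoff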
Ins promoter up: insulin promoter activators in MIN6 cells, imaging, high-content screening, mouse beta cells; MIN6 insulin promoter-GFP reporter; stronger effect = higher value; z-score at 5 µM; hit rate 0.3% among 190,000;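 active = z-score above 3 at 5 µM with at least 500 cells counted in the well; inconclusive = wells under 500 cells, flagged as cytotoxic or low count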
Wee1 stabilizer: Wee1 degradation inhibitors, primary screen, cell-based, HeLa, Wee1K328M-luciferase, luminescence; Wee1-like protein kinase (Homo sapiens), P30291; HeLa Luc-Wee1K328M stability; 100% = proteasome inhibitor MG132 effect; reporter increase, % at 5 µM; hit rate 1.2% among 220,000; AID 1321, 2008;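 active = activation above the mean of all tested compounds plus 3 SD, set per screening run, cut at about 8.8% in these data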;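 note: cells exposed to compound for 20 h before luminescence read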
Target sequence (P30291 whole entry K328M): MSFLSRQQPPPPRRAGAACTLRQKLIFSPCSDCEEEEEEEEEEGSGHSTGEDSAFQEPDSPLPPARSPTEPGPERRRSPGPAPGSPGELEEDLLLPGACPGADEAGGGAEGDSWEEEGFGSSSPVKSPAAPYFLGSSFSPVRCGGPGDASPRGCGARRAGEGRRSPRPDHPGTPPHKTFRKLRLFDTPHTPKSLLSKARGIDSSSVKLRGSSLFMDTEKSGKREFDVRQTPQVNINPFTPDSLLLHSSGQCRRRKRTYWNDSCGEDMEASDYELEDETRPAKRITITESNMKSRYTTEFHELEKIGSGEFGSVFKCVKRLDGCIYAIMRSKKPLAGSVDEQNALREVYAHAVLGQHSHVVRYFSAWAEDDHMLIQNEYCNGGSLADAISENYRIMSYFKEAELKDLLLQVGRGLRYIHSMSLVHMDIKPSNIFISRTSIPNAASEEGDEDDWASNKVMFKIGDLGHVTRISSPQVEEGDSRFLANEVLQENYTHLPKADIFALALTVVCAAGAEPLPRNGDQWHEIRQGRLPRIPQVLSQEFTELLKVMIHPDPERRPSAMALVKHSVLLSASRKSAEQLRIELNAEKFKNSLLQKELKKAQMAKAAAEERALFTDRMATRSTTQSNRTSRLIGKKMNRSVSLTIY
Numbers stand for hits. An excerpt weighted towards active compounds, which were near 2.2% of everything screened.

How did Cc1c(C(=O)O)cccc1-c1ccc(/C=C2/NC(=O)N(c3ccccc3)C2=O)o1 do in these assays?
RBBP9 inhibitor: inactive; Hsp70 act: inactive; MDM2 E3 inh: inactive; Ins promoter up: 3.9; Wee1 stabilizer: inactive

How did O=C(Nc1ccccn1)c1cc2cc([N+](=O)[O-])ccc2s1 do in these assays?
RBBP9 inhibitor: inactive; Hsp70 act: inactive; MDM2 E3 inh: inactive; Ins promoter up: inactive; Wee1 stabilizer: 9.4

How did C=CCSc1nc(Oc2ccccc2)c2sccc2n1 do in these assays?
RBBP9 inhibitor: inactive; Hsp70 act: inactive; MDM2 E3 inh: inactive; Insulin prom inh: inactive; Ins promoter up: inactive; Wee1 stabilizer: inactive

How did Oc1ccc(/C=N/n2c(-c3ccco3)csc2=Nc2cccnc2)c(O)c1 do in these assays?
RBBP9 inhibitor: inactive; Hsp70 act: inactive; MDM2 E3 inh: inactive; Insulin prom inh: inactive; Ins promoter up: inactive; Wee1 stabilizer: inactive

Results for CCOc1ccc2noc3c2c1C(=O)c1ccccc1-3 ?
RBBP9 inhibitor: inactive; Hsp70 act: inactive; MDM2 E3 inh: inactive; Insulin prom inh: inactive; Ins promoter up: inactive; Wee1 stabilizer: inactive

Results for O=C1C(Cl)=C(N2CCCCC2)C(=O)C(Cl)=C1c1cnc(N2CCCCC2)s1 ?
RBBP9 inhibitor: inactive; Hsp70 act: inactive; MDM2 E3 inh: 72.5; Insulin prom inh: inactive; Wee1 stabilizer: inactive

How did Cc1ccc(CN2CCN(CC3CC4C=CC3C4)CC2)cc1 (stereo not given) do in these assays?
RBBP9 inhibitor: inactive; Hsp70 act: inactive; MDM2 E3 inh: inactive; Ins promoter up: inactive; Wee1 stabilizer: inactive

How did COc1ccc(CN2C(=O)CCC2(C)C(=O)NC2CCCC2)c(OC)c1 (stereo not given) do in these assays?
RBBP9 inhibitor: inactive; Hsp70 act: inactive; Insulin prom inh: 70; Ins promoter up: inactive; Wee1 stabilizer: inactive

Results for CCCCn1c(=O)nc2n(-c3ccccc3C)c3ccccc3cc-2c1=O ?
RBBP9 inhibitor: inactive; Hsp70 act: inactive; MDM2 E3 inh: inactive; Ins promoter up: inactive; Wee1 stabilizer: inactive

What do the screens show for `Cc1ccc(S(=O)(=O)C(C#N)=C2N(C)c3ccccc3N2C)cc1`?
RBBP9 inhibitor: inactive; Hsp70 act: inactive; MDM2 E3 inh: inactive; Ins promoter up: inactive; Wee1 stabilizer: inactive

How did CCN1CCc2nc3ccccc3c(C(=O)Nc3ccc(C#N)cc3)c2C1 do in these assays?
RBBP9 inhibitor: inactive; Hsp70 act: inactive; MDM2 E3 inh: inactive; Ins promoter up: inactive; Wee1 stabilizer: inactive

How did Cc1csc(=N)n1-c1ccc(Cl)cc1 do in these assays?
RBBP9 inhibitor: inactive; Hsp70 act: inactive; MDM2 E3 inh: inactive; Insulin prom inh: 91; Ins promoter up: inactive; Wee1 stabilizer: inactive

How did CC(C)(C)NC(=O)CSc1nc2ccccc2c(=O)[nH]1 do in these assays?
RBBP9 inhibitor: inactive; MDM2 E3 inh: inactive; Ins promoter up: inactive; Wee1 stabilizer: 9.6

What do the screens show for `Cc1ccc(Sc2ccc(NC(=O)CCl)cc2)cc1C`?
RBBP9 inhibitor: inactive; Hsp70 act: inactive; MDM2 E3 inh: inactive; Insulin prom inh: inactive; Ins promoter up: inactive; Wee1 stabilizer: inactive

Results for NC(=O)c1ccsc1NC(=O)c1coc2ccccc2c1=O ?
RBBP9 inhibitor: inactive; Hsp70 act: inactive; MDM2 E3 inh: inactive; Insulin prom inh: inactive; Ins promoter up: inactive; Wee1 stabilizer: 10

Results for CC(C)CCN1CCN(C2CCN(c3ccccc3)CC2)CC1CCO (stereo not given) ?
RBBP9 inhibitor: inactive; Hsp70 act: inactive; MDM2 E3 inh: inactive; Ins promoter up: inactive; Wee1 stabilizer: inactive

How did CCCCNCc1nc2ccccc2c(=O)[nH]1 do in these assays?
RBBP9 inhibitor: inactive; Hsp70 act: inactive; MDM2 E3 inh: inactive; Insulin prom inh: inactive; Ins promoter up: inactive; Wee1 stabilizer: 8.9

Results for O=C(NC(=S)NCC1CCCO1)c1ccccc1 (stereo not given) ?
RBBP9 inhibitor: inactive; Hsp70 act: inactive; MDM2 E3 inh: inactive; Insulin prom inh: inactive; Ins promoter up: inactive; Wee1 stabilizer: 9.0

Results for Cc1nn(CCCC(=O)NCc2ccccc2)c(C)c1[N+](=O)[O-] ?
RBBP9 inhibitor: inactive; Hsp70 act: inactive; MDM2 E3 inh: 40; Insulin prom inh: inactive; Ins promoter up: inactive; Wee1 stabilizer: inactive

Results for C=CCn1c(SC(C)C#N)nc2sc(CC)cc2c1=O (stereo not given) ?
RBBP9 inhibitor: inactive; Hsp70 act: inactive; MDM2 E3 inh: inactive; Insulin prom inh: inactive; Ins promoter up: inactive; Wee1 stabilizer: 11

What do the screens show for `Cc1nc(N2CCOCC2)nc(Oc2ccccc2)c1[N+](=O)[O-]`?
RBBP9 inhibitor: inactive; MDM2 E3 inh: inactive; Ins promoter up: inactive; Wee1 stabilizer: 9.2

How did CC(=O)N=c1c(C#N)cc2c(=O)n3cccc(C)c3nc2n1Cc1ccco1 do in these assays?
RBBP9 inhibitor: inactive; MDM2 E3 inh: inactive; Ins promoter up: inactive; Wee1 stabilizer: 9.1

Results for COc1ccccc1C(=O)NCCC(=O)N1CC(=O)Nc2ccccc21 ?
RBBP9 inhibitor: inactive; Hsp70 act: inactive; MDM2 E3 inh: inactive; Insulin prom inh: inactive; Wee1 stabilizer: inactive

What do the screens show for `COc1ccc(-c2cc(C(F)(F)F)nc(SCC(=O)NCc3cccs3)n2)cc1OC`?
RBBP9 inhibitor: inactive; Hsp70 act: inactive; MDM2 E3 inh: inactive; Insulin prom inh: inactive; Ins promoter up: inactive; Wee1 stabilizer: inactive

How did CCOc1ccc(C(CC(=O)O)NC(=O)C(Sc2ccccc2)c2ccccc2)cc1 (stereo not given) do in these assays?
RBBP9 inhibitor: inactive; Hsp70 act: inactive; MDM2 E3 inh: inactive; Insulin prom inh: inactive; Wee1 stabilizer: inactive

What do the screens show for `CCOc1ccc(N=Nc2c(=O)[nH]n3c(=O)c4c([nH]c23)CCCC4)cc1`?
RBBP9 inhibitor: inactive; Hsp70 act: inactive; MDM2 E3 inh: inactive; Insulin prom inh: inactive; Ins promoter up: inactive; Wee1 stabilizer: inactive

How did C=CCN(c1ccccc1Cl)S(=O)(=O)c1cccc(C(=O)NCCc2ccc(OC)cc2)c1 do in these assays?
RBBP9 inhibitor: inactive; Hsp70 act: inactive; MDM2 E3 inh: inactive; Wee1 stabilizer: inactive

Results for CCOC(=O)c1c2n(c3ccc(O)cc13)CCCCC2 ?
RBBP9 inhibitor: inactive; Hsp70 act: inactive; MDM2 E3 inh: inactive; Insulin prom inh: 86; Ins promoter up: inactive; Wee1 stabilizer: inactive

What do the screens show for `COc1ccc(-c2n[nH]c3c2C(c2ccc(OC)c(OC)c2)N(c2ccccc2)C3=O)cc1` (stereo not given)?
RBBP9 inhibitor: inactive; Hsp70 act: inactive; MDM2 E3 inh: inactive; Insulin prom inh: 69; Wee1 stabilizer: inactive
